Measured values as given in ChEMBL document CHEMBL1146352, “Synthesis of furopyrazole analogs of 1-benzyl-3-(5-hydroxymethyl-2-furyl)indazole (YC-1) as novel anti-leukemia agents” (2007).
Calls of active or inactive are those of the source. The calls are words filed in the database; no cut-off is given here.

Assays:
HL-60 [1] = assay: Cytotoxicity against HL60 cells by Propidium iodide exclusion assay; assay type: functional; conditions: Homo sapiens, read-out: ED50 (the source's name)
Method in brief: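 HL-60 cells seeded at 2.5 × 10⁵ cells/mL and treated at a range of concentrations for 24, 48 and 72 h at 37 °C. Viable cells were scored by propidium iodide exclusion on flow cytometry. Viability is given as the ratio of treated to control cells. ED50 derived; three independent experiments, mean ± SD.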

HL-60 [2] = assay: Induction of HL60 cell differentiation assessed as nitroblue tetrazolium reduction activity at 26 uM after 72 hrs; assay type: functional, Homo sapiens; design: scale not given: the % may be the effect or the level left
Method in brief: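 Cells treated 72 h (ATRA co-treatment at 1 µM where stated) were suspended in HBSS at 1 × 10⁶ cells/mL. Mixed with an equal volume of HBSS stock containing 1 mg/ml NBT and 5 µg/mL TPA, then held 30 min at 37 °C. Cells with formazan deposits were counted microscopically, at least 200 cells. Three experiments, each in duplicate.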

HT60 = assay: Induction of apoptosis in […] cells at 26 uM after 48 hrs; assay type: functional, cell-based; conditions: Homo sapiens
Method in brief: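 HL-60 cells were cultured 72 h or 48 h with compound, with 0.1% (v/v) DMSO as the control. Nuclei were stained with DAPI and examined microscopically (400×) for nuclear shrinkage and chromatin condensation.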

HL-60 (Homo sapiens) = assay: Induction of apoptosis in HL-60 cells after 72 hrs

Compound: Cc1cc2c(o1)c(-c1ccc(C(=O)O)cc1)nn2-c1ccccc1
- EC50 (HL-60 [1]): > 20 µM

Compound: Cc1cc2c(o1)c(-c1ccc(CO)cc1)nn2-c1ccccc1
- EC50 (HL-60 [1]): > 20 µM

Compound: Cc1cc2c(o1)c(-c1ccc(C(=O)O)cc1)nn2Cc1ccccc1
- EC50 (HL-60 [1]): > 20 µM

Compound: OCc1ccc(-c2nn(Cc3ccccc3)c3ccccc23)o1
- Activity (HL-60 [2]): 3.56%
- AD50 (HT60): Active
- Activity (HL-60 (Homo sapiens)): inactive
